Screens as filed in PubChem BioAssay.
Sampled rows, rich in hits. Any-hit rate of the full collection: about 3.4%.
CHT allo act = CHT positive allosteric modulators, primary screen, cell-based, membrane potential dye, choline EC20. CHT-expressing cells; hits give high values; LV-AA mutant CHT in HEK293 cells. B-score at 10 µM. 310,000 compounds, 0.49% hits. AID 488977, 2010;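 active = initial fluorescence not abnormally high and integrated response B-score, plate-corrected, over 3 SD above library mean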
Target sequence (Q9GZV3 whole entry, looked up): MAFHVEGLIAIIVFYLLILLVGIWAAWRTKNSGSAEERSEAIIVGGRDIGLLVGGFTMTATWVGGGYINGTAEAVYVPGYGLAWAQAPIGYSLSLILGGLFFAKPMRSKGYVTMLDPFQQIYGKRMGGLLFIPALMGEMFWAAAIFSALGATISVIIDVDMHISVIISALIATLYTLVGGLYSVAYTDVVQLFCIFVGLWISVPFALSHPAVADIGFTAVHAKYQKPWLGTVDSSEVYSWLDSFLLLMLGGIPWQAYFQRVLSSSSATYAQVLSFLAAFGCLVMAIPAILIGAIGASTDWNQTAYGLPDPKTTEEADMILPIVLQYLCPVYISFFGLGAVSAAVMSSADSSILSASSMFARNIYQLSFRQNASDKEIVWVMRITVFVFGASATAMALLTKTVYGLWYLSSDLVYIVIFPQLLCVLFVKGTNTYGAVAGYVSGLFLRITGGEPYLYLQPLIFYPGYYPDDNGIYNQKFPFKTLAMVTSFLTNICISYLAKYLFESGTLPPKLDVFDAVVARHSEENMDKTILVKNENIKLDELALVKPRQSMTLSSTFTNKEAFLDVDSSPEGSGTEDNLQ
TMEM16A inh = TMEM16A chloride channel inhibitors, primary screen, cell-based, HTS | Anoctamin-1 (Mus musculus), Q8BHY3 | HEK293 TMEM16A/YFP iodide influx fluorescence, ionomycin | normalized B-score (activity score, 25-100; higher = stronger inhibition) at 10 µM | 310,000 compounds, 1.2% hits;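 active = ratio plate-corrected score three or more library SD toward inhibition, starting fluorescence score within five deviations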;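 note: score derived from kinetic fluorescence span divided by baseline fluorescence per well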
VIM-2 inh = VIM-2 metallo-beta-lactamase inhibitors, primary screen, biochemical, epi-absorbance readout, Pseudomonas aeruginosa enzyme. AID 1527, 2009. inhibition, % at 5.6 µM. purified VIM-2, nitrocefin hydrolysis, epi-absorbance fluorescence. 290,000 compounds, 0.89% hits;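 active = inhibition above the mean of all tested compounds plus 3 SD, cutoff set per screening run, cut at about 7.5% in these data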;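 note: red hydrolysis product quenches plate fluorescence so inhibitors raise well fluorescence; 0% = enzyme with DMSO and 100% = DMSO without enzyme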
ANO1 activ = TMEM16A chloride channel activators or potentiators, primary screen, cell-based, HTS | AID 623877, 2012 | HEK293 TMEM16A/YFP-H148Q/I152L, iodide quench fluorescence; hits give low values | 340,000 compounds, 0.3% hits | B-score at 10 µM | Anoctamin-1 (Mus musculus), Q8BHY3;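 active = fluorescence-ratio B-score plate-corrected deviation score at least 3 library SD below zero, with starting fluorescence score within 5 deviations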;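 note: channel opened by trigger with iodide after compound preincubation; score built on the fluorescence ratio of max minus min over baseline; more negative score means more quench and so TMEM16A activation or potentiation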
IMP-1 inh = IMP-1 metallo-beta-lactamase inhibitors, primary screen, biochemical, epi-absorbance readout, Pseudomonas aeruginosa enzyme; metallo-beta-lactamase IMP-1 (Pseudomonas aeruginosa); purified IMP-1, nitrocefin hydrolysis, epi-absorbance fluorescence; inhibition, % at 5.6 µM; 290,000 compounds, 0.45% hits;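 active = inhibition above the mean plus 3 SD of all compounds in the same screening run, cut at about 4.5% in these data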;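 note: 0% = IMP-1 with DMSO and 100% = DMSO wells lacking enzyme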
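Test system: recombinant IMP-1 enzyme, purified / Medium: HEPES buffer pH 7.1 with ZnSO4 and Brij 35 / Doses: single dose, 5.6 µM / Times: 25 °C, 15 min preincubation, 25 min reaction / Detection: Epi-absorbance via hydrolysed-nitrocefin quenching of white-plate fluorescence, 480/530 nm, EDTA stop / Evaluation: percent inhibition from optical density relative to buffer-blank wells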
CHT inh = inhibitors of human choline transporter CHT | High affinity choline transporter 1 (Homo sapiens), Q9GZV3 | CHT-expressing cells, membrane potential dye, choline response; hits give low values | B-score at 10 µM | 310,000 compounds, 0.86% hits | AID 488975, 2010;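 active = B-score over 3 SD under the library average, and starting fluorescence ratio not unusually high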;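 note: choline stimulus applied at its EC90 after an EC20 pre-addition; B-score computed on integrated fluorescence ratio after choline addition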
An asterisk follows results filed as active; i = inactive; x = no result shown.

SMILES | CHT allo act | TMEM16A inh | VIM-2 inh | ANO1 activ | IMP-1 inh | CHT inh
CSc1ccc2c(c1)N(CCC1CCCCN1C)c1ccccc1S2 (stereo unspecified) | i | 25* | -3 | i | -1 | i
CCN(CC)c1ccc(S(=O)(=O)N2CCOCC2)cc1NC(=O)COC(=O)C1=COCCO1 | x | x | x | i | x | x
c1ccc(-c2nc(NCCCN3CCOCC3)c3ccccc3n2)cc1 | i | i | 10* | i | 1 | i
Cc1ccc(CNC(=O)CC2(CC3=NS(=O)(=O)c4ccccc4N3)CCCC2)cc1 | i | i | -4 | i | -4 | i
FC(F)(F)c1ccncc1-c1nnnn1-c1ccc(Cl)cc1 | i | i | 0 | i | 2 | i
CCC1CCCCN1CCCNC(=O)c1ccc2c(=O)n(CCOC)c(=O)[nH]c2c1 (stereo unspecified) | i | i | -1 | i | -2 | i
NC(=O)c1ccc(NC(=O)COC(=O)CC2Sc3ccccc3NC2=O)cc1 (stereo unspecified) | x | x | x | i | x | x
Cc1cccc(Sc2c(C=O)c3ccccc3n2C)c1 | i | 25* | 2 | i | -2 | i
COc1ccc(C2(OC)Oc3cc(OC)ccc3C(=O)C2(O)OC)cc1 (stereo unspecified) | x | x | x | i | x | x
COc1ccc(NC(=O)CN(C)CC(=O)Nc2sc3c(c2C#N)CCC3)cc1 | x | x | x | i | x | x
CCOC(=O)c1c(C)[nH]c(C(=O)N/N=C\c2ccccc2O)c1C | i | i | -1 | i | 0 | i
Cn1c(-c2ccc(Br)o2)nc2cc(Br)ccc21 | i | i | 8.0* | i | -1 | i
Cc1ccc(N=Cc2sc(O)c3ccccc23)c(C)c1 | i | i | 4 | i | 28* | i
Cc1ccc(S(=O)(=O)N2[C@@H](c3cccc(Cl)c3)C(C(=O)O)=CC[C@H]2c2cccc(Cl)c2)cc1 | i | 100* | x | i | x | i
Cc1cc(C)n2nc(C(=O)Nc3ccc4c(c3)OCO4)cc2n1 | i | i | 1 | i | 4.7* | i
O=c1c(O)cccc2cc(O)c(O)c(O)c12 | i | i | 5 | i | 7.7* | i
C/C=C(/C(=C/C)c1ccc(O)cc1)c1ccc(O)cc1 | i | i | 0 | i | 0 | i
CCN1CCCC1CNc1ncnc2c1[nH]c1ccc(Cl)cc12 (stereo unspecified) | i | i | 12* | i | 2 | i
O=C(O)c1cc(-n2[nH]c(=O)c3ccccc3c2=O)ccc1Cl | i | i | -3 | i | -3 | i
COc1ccc(C(=O)NCCCN2CCN(CCCNC(=O)c3ccc(OC)c(OC)c3)CC2)cc1OC | x | x | x | i | x | x
COc1cccc(C2=NOC(C(=O)NC(C)C)C2)c1 (stereo unspecified) | i | 25* | 1 | i | -2 | i
COc1ccc(C(=O)Nc2nnc(SCC(=O)NCc3ccco3)s2)c(OC)c1 | i | i | 11* | i | -1 | i
Oc1ccc(N2CCN(Cc3cc4c(cc3Br)OCCO4)CC2)cc1 | i | i | -1 | i | -3 | i
CCOC(=O)c1cnc(-n2nc(C)cc2C)nc1NCCc1ccccc1 | i | i | 9.6* | i | -4 | i
CNS(=O)(=O)c1cccc(C(=O)OCC(=O)c2c(N)n(Cc3ccccc3)c(=O)n(C)c2=O)c1 | x | x | x | i | x | x
SMILES | CHT allo act | TMEM16A inh | VIM-2 inh | ANO1 activ | IMP-1 inh | CHT inh
O=C(Nc1cccc(Cl)c1N1CCCCC1)c1ccc(N2CCOCC2)c([N+](=O)[O-])c1 | i | i | -4 | i | -3 | i
C/C(=N\NC(=O)c1ccccc1C)c1cccnc1 | i | i | 2 | i | 2 | i
CCOC(=O)c1cccnc1SCc1cc(=O)n2ccccc2n1 | i | 25* | -1 | i | -2 | i
Cc1cccc(C)c1NC(=O)CNC(=O)c1ccccc1OCc1ccccc1 | i | i | x | i | x | i
Cc1ccc(C(=O)CSC2=C(C#N)C(c3ccco3)CC(=O)N2)c(C)c1 (stereo unspecified) | i | 25* | 1 | i | -2 | i
c1ccc(N2CCN(c3nc(-c4cccs4)nc4ccccc34)CC2)cc1 | i | i | -3 | i | -4 | i
O=C(CCCOC(=O)c1ccc(O)cc1O)c1ccc(Br)cc1 | x | x | x | i | x | x
CCN(CC)CCNC(=O)c1ccc(NC(=O)c2cn(-c3ccccc3)nc2-c2cccs2)cc1 | i | 25* | 0 | i | -2 | i
C/C(=C\C(=O)c1ccc(Br)cc1)NCc1ccc2c(c1)OCO2 | i | 100* | 0 | i | -2 | i
Oc1ccc(N2CCN(c3nc(-c4cccs4)nc4ccccc34)CC2)cc1 | i | i | 2 | i | 0 | i
CC1=NN(c2ccc(C)cc2)C(=O)/C1=C/c1ccc(-c2cc([N+](=O)[O-])ccc2O)o1 | x | x | 0 | i | -4 | x
Cc1[nH]c2ccccc2c1C(=O)CSC(=S)N1CCCCC1 | i | i | -2 | -12* | -3 | i
CCN(C(=O)C(C)OC(=O)c1nn(-c2ccccc2C(F)(F)F)cc1O)c1ccccc1 (stereo unspecified) | x | x | x | i | x | x
CC(C)c1ccc(NC(=O)CSc2n[nH]c(=O)n2-c2cccnc2)cc1 | i | i | -3 | i | -3 | i
O=c1c(N=Nc2ccc(O)cc2)c(-c2ccccc2)[nH]n1-c1ccc([N+](=O)[O-])cc1 | i | i | -1 | i | -3 | i
CCc1ccc(CN(C)C(=O)c2cc(COc3c(F)cccc3F)on2)cc1 | i | i | -2 | -26* | -3 | i
O=c1c2ccccc2nc(SCc2ccc([N+](=O)[O-])cc2)n1-c1ccc(Cl)cc1 | i | i | -2 | i | -4 | i
O=C1C2CC=C(Cl)CC2C(=O)N1CCc1ccccc1 (stereo unspecified) | i | i | -1 | i | 6.9* | i
Cc1cccc(-c2nc(NCCCN(C)C)c3ccccc3n2)c1 | i | i | 7.8* | i | -3 | i
CCCN(CCC)CCCNC(=S)Nc1ccc2nc(N3CCCC3)cc(C)c2c1 | i | i | 5 | i | -1 | -9.5*
